Our source for the Mortality, Mean survival time and IC50 values is ChEMBL document CHEMBL1135736, “Synthesis and biological evaluation of a new furo[2,3-h]quinolin-2(1H)-one” (J Med Chem, 2002).

Data set [1] is filed under the species Mus musculus. In words: Percent mortality observed when 0.3x10E-6 viable cells were injected and challenge performed 15 days after injection of photoinactivated cells. The conditions noted are these: in vivo, 360 h. In kind it is organism-based. An outline of the steps:
(§1)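 Mice, groups of 10, primed by ip injection of 5 × 10^6 Ehrlich cells. Before injection, these cells were photoinactivated with UVA light (2.7 kJ m-2) in the presence of 2 μM drug. Viable untreated Ehrlich cells were given later as the tumor challenge, at varying cell numbers and times after priming. Mortality (%) and mean survival time (days) were recorded.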

For data set [2], the species on record is Mus musculus. In words: Percent mortality observed when 0.3x10E-6 viable cells were injected and challenge performed 21 days after injection of photoinactivated cells. The format is organism-based. The conditions noted are these: in vivo, 504 h. The gist of the method: as §1
Data set [3] is filed under the species Mus musculus. Put plainly: Percent mortality observed when 0.3x10E-6 viable cells were injected and challenge performed 8 days after injection of photoinactivated cells. Particulars: in vivo, 192 h. The format is ADME, organism-based. An outline of the steps: as §1
Data set [4] is filed under the species Mus musculus. In words: Percent mortality observed when 1x10E-6 viable cells were injected and challenge performed 21 days after injection of photoinactivated cells. The format is ADME, organism-based. Particulars: in vivo, 504 h. An outline of the steps: as §1
For data set [5], the species on record is Mus musculus. In words: Mean survival time when 0.3x10E-6 viable cells were injected and challenge performed 15 days after injection of photoinactivated cells. The format is ADME, organism-based. Particulars: in vivo, 360 h. The gist of the method:
as §1

The species entered for data set [6] is Mus musculus. In words: Mean survival time when 0.3x10E-6 viable cells were injected and challenge performed 21 days after injection of photoinactivated cells. In kind it is ADME, organism-based. The conditions noted are these: in vivo, 504 h. An outline of the steps:
as §1

Data set [7] is filed under the species Mus musculus. Put plainly: Mean survival time when 0.3x10E-6 viable cells were injected and challenge performed 8 days after injection of photoinactivated cells. In kind it is ADME, organism-based. The conditions noted are these: in vivo, 192 h. An outline of the steps:
as §1

Data set [8] is filed under the species Mus musculus. Put plainly: Mean survival time when 1x10E-6 viable cells were injected and challenge performed 21 days after injection of photoinactivated cells. Particulars: in vivo, 504 h. The format is ADME, organism-based. An outline of the steps:
as §1

For data set [9], the species on record is Mus musculus. In words: Mean survival time when 4x10E-6 viable cells were injected and challenge performed 21 days after injection of photoinactivated cells. The format is ADME, organism-based. Particulars: in vivo, 504 h. The gist of the method: as §1
Data set [10] is described as follows: Antiproliferative effect on DNA synthesis of mammalian cells upon UVA irradiation. The conditions noted are these: light or radiation study, read-out: ID50. In kind it is functional. The gist of the method:
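Ehrlich cells, DNA synthesis inhibition. Cells held with 2 µM drug and exposed to graded UVA doses. ID50 is the UVA dose (kJ m-2) giving 50% inhibition, calculated by probit analysis, pooled from several experiments.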

Data set [11] can be described thus: Antiproliferative effect on clonal growth of mammalian cells upon UVA irradiation. In kind it is functional. Particulars: light or radiation study, read-out: ID50. An outline of the steps:
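CHO cells, clonal growth (colony-forming) inhibition. Cells given graded UVA doses in the presence of 2 µM drug. Reported ID50 is the UVA dose (kJ m-2) producing 50% inhibition, derived by probit analysis over several experiments.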

For data set [12], the species on record is Mus musculus. In words: Percent mortality observed when 4x10E-6 viable cells were injected and challenge performed 21 days after injection of photoinactivated cells. In kind it is ADME, organism-based. Particulars: in vivo, 504 h. The gist of the method:
as §1

Regarding `Cc1cc2c(o1)c(C)cc1c(CO)cc(=O)n(C)c12`, the Mortality in the data set listed under Mus musculus [1] was 35%; in the data set listed under Mus musculus [2], 0%; in the data set filed under Mus musculus [3] it was 70%; in the data set filed under Mus musculus [4], 30%; in the data set filed under Mus musculus [12], 100%. Also, the Mean survival time in the data set listed under Mus musculus [5] was 25 days; in the data set listed under Mus musculus [6], > 60 days; in the data set listed under Mus musculus [7], 21.3 days; in the data set filed under Mus musculus [8], 10.6 days; in the data set filed under Mus musculus [9] it was 15.8 days. The values for the IC50 in [10] and in data set [11] were 0.65 kJ m-2 and 0.02 kJ m-2, respectively.
For the compound `COc1c2occc2cc2ccc(=O)oc12` [METHOXSALEN], the IC50 in data set [10] was determined as 36.6 kJ m-2; in [11], 0.84 kJ m-2.
